# Measurements gathered from unrelated publications.
# Protocols differ between the studies behind these lines.
# Target: D(3) dopamine receptor (DRD3, Homo sapiens, UniProt P35462)
# Technique: radioligand
SMILES,test,conditions,Ki [nM]
CCCCN1CCC(COC(=O)c2ccc(N)c(OCF)c2)CC1,cell-free assay,,3090
COc1ccc2c(c1)C(=O)N(CCN1CCN(c3ccccc3OC)CC1)C2,ligand displacement,,208
CCOc1c(O)cc(Br)c2c1CN1CCc3cc(OCC(F)F)c(O)cc3[C@@H]1C2,cell-free assay,,1910
CC1Cc2ccccc2N1C(=O)NCCCCN(C)[C@H]1CNc2ccccc2C1 (stereo partly drawn),ligand displacement,cell membranes,274
Oc1cccc(CCC2=NCCN2CCc2ccccc2)c1,ligand displacement,,> 10000
CN(C[C@@H]1C[C@H]1CCNC(=O)c1cc2ccccc2[nH]1)[C@@H]1Cc2cccc3[nH]c(=O)n(c23)C1,ligand displacement,cell membranes,54.6
COc1ccccc1N1CCN(CCCCNC(=O)c2cc3cc(OCCF)ccc3[nH]2)CC1,cell-free assay,,0.4
COc1ccc(CCC2=NCCN2CCc2ccccc2)cc1,ligand displacement,,> 10000
CCN(CC)c1ccc(C2Nc3ccc(C(=O)c4ccccc4)cc3NC3=C2C(=O)CC(C)(C)C3)cc1 (stereo not drawn),cell-free assay,,> 10000
Oc1ccc(CCC2=NCCN2CCc2ccccc2)cc1,ligand displacement,,832
C[C@@H]1Cc2ccccc2N1C(=O)NCCCCN(C)[C@@H]1Cc2cccc3[nH]c(=O)n(c23)C1,ligand displacement,cell membranes,300
O=C1c2ccccc2CCN1CCCCN1CCN(c2cccc(Cl)c2Cl)CC1,ligand displacement,,1
